Test results: ChEMBL document CHEMBL4480395, “Pros and cons of virtual screening based on public "Big Data": In silico mining for new bromodomain inhibitors” (Eur J Med Chem, 2019)

Experiments:
[1] = target: T1, Bromodomain-containing protein 4 (Homo sapiens, UniProt O60885); assay: Inhibition of BRD4 (unknown origin) measured after 2 hrs by TR-FRET assay
[2] = target: T1, Bromodomain-containing protein 4; assay: Binding affinity to N-terminal His6-tagged BRD4 bromodomain 1 (44 to 168 residues) (unknown origin) assessed as change in melting temperature at 20 uM measured after 1 hr by Sypro orange dye based differential scanning fluorimetry
Summary of the method: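 Ligand binding was read by differential scanning fluorimetry: a fluorescent dye reports protein core exposure during heat denaturation, and the value is the shift in protein denaturation temperature (ΔTm) with compound present.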

SMILES | IC50 [1] | ΔTm [2]
Cc1cc(-c2cc(C(=O)NC3CCC(CO)CC3)c3c(C)noc3n2)c(C)o1 (stereo not drawn) | 24.9 µM | 2.82 °C
Cc1nnc2ccc(NCc3cn(-c4ccccc4)nc3C(C)C)nn12 | 11.7 µM | 2.66 °C
Cc1cc(C(=O)N(C)C(c2ccccc2)c2ccccn2)c2c(C)nn(C(C)(C)C)c2n1 (stereo not drawn) | – | 1.49 °C
Cc1nnc2ccc(NC3CCCc4cc(OC(F)F)ccc43)nn12 (stereo not drawn) | – | 1.7 °C
Cc1nn(CCO)c(C)c1CNC(c1ccccc1)c1nccn1C (stereo not drawn) | – | 1.09 °C
Cc1nnc2ccc(N3CCN(C(=O)c4csc(-c5ccccc5F)n4)CC3)nn12 | – | 1.72 °C
CC(Sc1nc(-c2cccs2)n[nH]1)C(=O)N1CCCc2ccccc21 (stereo not drawn) | – | 1.78 °C
Cc1noc(C)c1NC(=O)N1CCCCC1c1ncc[nH]1 (stereo not drawn) | – | 1.76 °C
Cc1nn(C)c(C)c1C1C(CNc2nccn3cnnc23)CC(=O)N1C (stereo not drawn) | 23.9 µM | 1.9 °C
COCCCOc1cc(C)ccc1CNc1ccc2nnc(C)n2n1 | – | 1.56 °C
Cc1n[nH]c(C)c1CNCc1c(C)nn(Cc2ccccc2)c1C | 33.2 µM | 1.6 °C
Cc1nnc2ccc(N(C)Cc3ccc([S+](C)[O-])cc3)nn12 (stereo not drawn) | – | 1.8 °C
Cc1nnc2c(NCc3cnn(-c4ccc(Cl)cc4)c3)nccn12 | – | 1.86 °C
Cc1nnc2ccc(NCc3ccnc(OC4CCCC4)c3)nn12 | – | 1.69 °C
CCn1c(SC(C(=O)NCc2cccnc2)C(C)C)nnc1-c1cccs1 (stereo not drawn) | 8.81 µM | 1.6 °C
Cc1noc(C)c1CSCC(=O)c1c(C)[nH]c2ccccc12 | – | 1.36 °C

Continued, values first:

IC50 [1] | ΔTm [2] | SMILES
160 µM | 1.82 °C | Cc1nn(C2CCS(=O)(=O)C2)c(C)c1CN(C)C(=O)CC(c1ccccc1)c1ccccc1 (stereo not drawn)
– | 1.08 °C | COc1ccc(-n2ccc(C(=O)Nc3cc(Cl)c(=O)n(C)c3)n2)cc1
107 µM | 1.1 °C | COCCN(C)c1ccccc1CNc1ccc2nnc(C)n2n1
19.5 µM | 1.86 °C | Cc1noc(C)c1CC(=O)Nc1nc(-c2c(C)[nH]c3ccccc23)cs1
– | 1.89 °C | Cc1nnc2ccc(NCc3ccc(OC4CCCC4)nc3)nn12
– | 0.93 °C | Cc1noc(C)c1COc1ccccc1C(=O)NC(c1ccccc1)c1ccccc1
– | 1.21 °C | O=C(CCc1ncc(-c2ccc(Cl)cc2Cl)o1)NCCc1nnc2ccccn12
– | 1.26 °C | COCCc1ccccc1NC(=O)NC(c1ccccc1)c1n[nH]c(C)n1 (stereo not drawn)
– | 1.49 °C | CC(C(=O)Nc1ccc2nnc(C3CCC3)n2c1)n1cncn1 (stereo not drawn)
– | 1.56 °C | Cc1noc(C)c1CNC(=O)Nc1cccc(-c2ccc(Cl)c(Cl)c2)c1
– | 2.02 °C | Cc1c(C2OCCC2NCc2cc(-c3cnn(C)c3)no2)cnn1C (stereo not drawn)
– | 2.12 °C | CCC(C)C1NC(=O)N(CC(C)c2c(C)noc2C)C1=O (stereo not drawn)
63.3 µM | 0.76 °C | c1cnn(-c2ccc(CNc3ccc4nnc(C5CC5)n4n3)cc2)c1
